Shown are actives, neighbours in structure and some others; about 3.1% of the full set was active somewhere.
KCNK9 block: human KCNK9 channel inhibition. 1.2% of 310,000 active. HEK293 KCNK9, FluxOR thallium flux fluorescence; active compounds read low. AID 488922. Q9NPC2. B-score at 10 µM;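 active means ratio B-score over 3 SD below the library mean, with starting fluorescence within 5 SD of its mean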;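 further: negative B-score means less thallium flux so channel inhibition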
KCNQ1 block: human KCNQ1 channel inhibition. P51787. CHO-K1 KCNQ1, FluxOR thallium flux fluorescence; active compounds read high. B-score at 10 µM. 1.3% of 310,000 active;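 active means compounds whose thallium flux B-score, printed positive for inhibition, exceeds three library SD while starting fluorescence stays within three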;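 further: channel opened by potassium depolarization with thallium stimulus after 20 min compound exposure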
Target sequence (P51787 whole entry, looked up): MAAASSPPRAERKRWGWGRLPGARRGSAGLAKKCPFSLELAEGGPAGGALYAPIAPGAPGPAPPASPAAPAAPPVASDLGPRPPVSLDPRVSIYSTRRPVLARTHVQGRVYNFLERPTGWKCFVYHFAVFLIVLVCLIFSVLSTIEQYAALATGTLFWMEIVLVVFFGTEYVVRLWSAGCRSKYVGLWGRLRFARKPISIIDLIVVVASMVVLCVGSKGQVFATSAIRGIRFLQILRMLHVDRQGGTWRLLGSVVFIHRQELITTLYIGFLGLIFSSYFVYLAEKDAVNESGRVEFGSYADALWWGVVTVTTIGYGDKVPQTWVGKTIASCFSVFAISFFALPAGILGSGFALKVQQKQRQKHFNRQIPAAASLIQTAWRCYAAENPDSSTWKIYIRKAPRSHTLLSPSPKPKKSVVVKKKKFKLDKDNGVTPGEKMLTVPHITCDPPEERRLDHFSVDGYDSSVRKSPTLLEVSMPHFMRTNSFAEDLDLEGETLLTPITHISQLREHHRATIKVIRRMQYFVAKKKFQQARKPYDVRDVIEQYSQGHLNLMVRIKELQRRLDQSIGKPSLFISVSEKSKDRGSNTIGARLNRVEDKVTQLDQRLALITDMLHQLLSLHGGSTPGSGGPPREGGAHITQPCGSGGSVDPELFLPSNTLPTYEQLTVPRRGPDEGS
KCNQ1 pot: human KCNQ1 channel potentiation or activation; P51787; CHO-K1 KCNQ1, thallium flux FluxOR fluorescence; active compounds read high; B-score at 10 µM; 0.35% of 310,000 active; AID 2648;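 active means fluorescence ratio B-score, a plate-corrected score, at least three library SD, with initial intensity B-score within 5 SD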
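Assay system: stable KCNQ1 CHO-K1 line; medium: assay buffer, equal DMSO in all wells; timing: 90 min dye loading and 20 min compound exposure, both at room temperature; technique: kinetic FluxOR thallium fluorescence, 10-s 1-Hz baseline, 110-s post-stimulus read; read-out basis: B score of baseline-normalized fluorescence ratio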
KCNK3 block: human KCNK3 channel inhibition, primary screen | O14649 | B-score at 10 µM | 0.84% of 340,000 active | CHO-KCNK3 thallium flux, FluxOR fluorescence; active compounds read low | AID 602410;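 active means B-score under library mean minus 4 SD, starting fluorescence ratio at most library mean plus 5 SD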;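 further: more negative B-score means stronger inhibition of thallium flux through KCNK3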
hERG protect: shields human hERG channel from block by proarrhythmic agents | Q12809 | CHO-hERG, FluxOR thallium flux, dofetilide IC70 present | activation (rescue from dofetilide block), less the hit threshold, % at 10 µM | 0.51% of 310,000 active | AID 1511;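 active means activation above the mean of controls blocked by dofetilide plus 5 SD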;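 further: thallium influx through hERG after potassium depolarization seen as dye fluorescence rise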
KCNK9 inh conf: human KCNK9 inhibitor confirmation. shares compounds with KCNK9 block. HEK293 KCNK9 cells, FluxOR thallium flux fluorescence. inhibition, % at 10 µM. 43% of 4,900 active;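 active means thallium signal inhibited by more than 5 SD of the compound-free buffer control wells, on both duplicate plates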;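 further: 0% = assay buffer control wells without compound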
Kir2-1 spec: selectivity of KCNK9 modulators against mouse Kir2.1; shares compounds with KCNK9 block; Kir2.1 cells, FluxOR thallium flux fluorescence; inhibition, % at 10 µM; 4% of 4,900 active; AID 492993;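 active means thallium signal drop more than 5 SD beyond the mean of the no-compound control wells, seen in both duplicate plates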;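 further: signal is fluorescence rise after thallium addition divided by baseline fluorescence; plate controls were assay buffer only for no effect and full block by chlorpromazine control for full effect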
KCNK9 uninduced: second check of KCNK9 modulator effects in non-induced HEK293 cells; shares compounds with KCNK9 block; FluxOR thallium flux; inhibition, % at 10 µM; 40% of 4,900 active;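 active means thallium signal drop beyond 5 SD of the untreated control mean, on both duplicate plates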;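 further: plate controls were buffer only IC0 wells for no effect and SID17386958 at its maximal inhibitory level for full effect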
* = called active by the depositor; i = inactive; . = not tested or not shown.

SMILES	KCNK9 block	KCNQ1 block	KCNQ1 pot	KCNK3 block	hERG protect	KCNK9 inh conf	Kir2-1 spec	KCNK9 uninduced
CCCOc1ccc(/C=C2/C(=O)ON=C2C)cc1OCC	i	i	i	i	-2.5	.	.	.
O=c1cc(O)nc(-c2ccc(Cl)cc2)s1	i	i	i	i	-6.1	.	.	.
O=C(Nc1ccc(F)cc1F)c1sccc1SCc1cccc(C(F)(F)F)c1	-11.7*	8*	i	i	-13.9	68.0%*	42.5%*	49.5%*
O=C(CCNC(=O)c1ccccc1)NNC(=O)COc1ccccc1Cl	.	.	.	i	.	.	.	.
COc1ccc(OC)c(C(=O)NC(CC(N)=O)c2ccc(N3CCC(Cc4ccccc4)CC3)c([N+](=O)[O-])c2)c1 (stereo unspecified)	-10.9*	i	i	i	-16.0	55.0%*	i	i
CCc1ccccc1N1C(=O)CC(Sc2nccc(C)n2)C1=O (stereo unspecified)	i	i	i	i	-6.0	i	i	i
CN(c1ccc(C(=O)NCCSCc2ccccc2)cc1)S(=O)(=O)c1ccccc1	i	i	i	i	-5.2	i	i	i
O=C(CN1C(=O)NC2(CCCCC2)C1=O)Nc1ccc(Cl)cc1	.	.	.	i	.	.	.	.
N#CC1=C(N)SC(N)=C(C#N)C1c1ccc([N+](=O)[O-])cc1	i	i	i	i	-5.8	i	i	i
CSCc1ccc(C(=O)NC2CC(C)(C)Cc3c2cnn3-c2ccc(F)cc2)o1 (stereo unspecified)	i	i	i	i	-17.4	.	.	.
CN1C[C@@H]2[C@@H]3C(=O)N(Cc4ccccc4)C(=O)[C@@H]3[C@](C)(C1=O)N2C(=O)c1ccc(Br)cc1	.	.	.	i	.	.	.	.
COc1ccc(-c2cc(-c3ccccc3)nc(SCC(=O)Nc3nccs3)c2C#N)cc1	i	i	i	i	-12.6	.	.	.
O=C(C=Cc1cccs1)c1ccccc1	.	.	.	i	.	.	.	.
CCCCCN=C(N)N/N=C/c1c[nH]c2ccc(OC)cc12	-11.1*	7*	i	i	-30.5	66.0%*	64.0%*	i
COC(=O)c1cc(S(=O)(=O)C(C)C)c(S(C)=O)s1 (stereo unspecified)	i	i	i	i	-5.3	.	.	.
COC(=O)/C(=C/c1ccc2c(c1)c1ccccc1n2C)NC(=O)c1ccccc1	-8.62*	i	i	i	-5.6	53.5%*	i	37.5%*
CC(C)c1ccc(N(CC(=O)NCc2cccnc2)S(=O)(=O)c2ccccc2)cc1	i	i	i	i	-6.7	.	.	.
C=CCOc1ccnc(-c2ccccc2)n1	i	i	i	i	-9.5	.	.	.
O=S(=O)(c1cccc2nsnc12)N1CCN(Cc2ccccc2)CC1	i	i	i	i	-8.0	i	i	i
C[C@@]12CCC3[C@@](CCC4[C@@]3(C)CCC[C@@]4(C)C(=O)N3CCOCC3)(CC1=O)C2 (stereo partly specified)	.	.	.	i	.	.	.	.
Cc1ccc(OCC(=O)c2ccc3c(c2)CCCC3)cc1C	i	i	i	i	-3.5	i	i	i
CSCc1cc(N2CCOCC2)nc(SCc2ccc(Cl)c(Cl)c2)n1	-9.22*	i	i	i	-3.1	31.0%*	i	37.5%*
CCCCn1c(SCc2nc(N)nc(Nc3ccccc3C)n2)nc2ccccc2c1=O	-9.46*	i	i	i	-3.9	39.5%*	i	i
COc1ccc(/C=C2\SC(=S)N(CCC(=O)Nc3ccccc3C(=O)O)C2=O)cc1	i	i	i	i	-0.7	i	i	i
